Measurements: ChEMBL document CHEMBL1133161 (J Med Chem, 2000)
“And” between values parts separate entries of the source, which are not always exact repeats. Identical values can stand only once.

Experiments:
[1] = target: Norepinephrine transporter (Rattus norvegicus, UniProt Q9WTR4); test: Inhibition of [3H]NE uptake by Norepinephrine transporter of rat occipital cortex synaptosomes; type: subcellular, Brain
Summary of the method: (§1)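 Rat parietal and occipital cortex P2 synaptosomes in ice-cold modified KRH buffer; preincubated with drug 30 min at 37 °C, then [3H]NE 8-10 nM added for 5 min. Stopped with cold Na-free glucosamine buffer, then filtered; scintillation counting. Specific uptake defined with 3 µM desipramine. Ki from IC50 using Km 54 nM. Six drug concentrations in triplicate, 2-5 experiments.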

[2] = species: Rattus norvegicus; test: Compound was evaluated for its ability to antagonizing serotonin high affinity uptake was determined using [3H]5-HT on synaptosomes prepared from rat midbrain or parietal cortices.; type: functional; conditions: Brain
[3] = target: Sodium-dependent serotonin transporter (Rattus norvegicus, UniProt P31652); test: Inhibition of [3H]5-HT uptake by Serotonin transporter of rat midbrain or parietal synaptosomes; type: subcellular, Brain
Summary of the method: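 Rat midbrain P2 synaptosomes in modified KRH buffer; preincubated with drug 30 min at 37 °C, then [3H]5-HT 4-5 nM for 5 min. Stopped with cold Na-free glucosamine buffer, then filtered; scintillation counting. […] Ki from IC50 using Km 53 nM. Six drug concentrations in triplicate, 2-5 experiments.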

[4] = target: Sodium-dependent dopamine transporter (Rattus norvegicus, UniProt P23977); test: Inhibition of [3H]DA uptake by dopamine transporter of rat striata synaptosomes; type: subcellular, Brain
Summary of the method: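 Rat striatum homogenised in 0.32 M sucrose, P2 synaptosomes resuspended in KRH buffer; preincubated with drug 30 min at 37 °C, then [3H]DA 3-5 nM final for 5 min. Stopped with cold Na-free glucosamine buffer, then filtered; scintillation counting. Six concentrations in triplicate, 2-5 experiments.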

[5] = target: Monoamine transporters; serotonin & dopamine (Rattus norvegicus) (UniProt P31652+P23977); test: Relative affinity for dopamine over 5-HT transporters; type: protein assay
Summary of the method: (§2)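 Selectivity ratios calculated from Ki values of the rat synaptosomal [3H]DA, [3H]NE and [3H]5-HT uptake inhibition assays.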

[6] = target: Monoamine transporters; Norepinephrine & serotonin (Rattus norvegicus) (UniProt P31652+Q9WTR4); test: Relative affinity for norepinephrine over 5-HT transporters; type: protein assay; summary of the method: as §2
[7] = species: Rattus norvegicus; test: Compound was evaluated for its ability to inhibit the uptake of dopamine(DA) into nerve ending using [3H]DA on synaptosomes obtained from dissected rat striata.; type: functional; conditions: Brain
[8] = species: Rattus norvegicus; test: Compound was evaluated for its ability to antagonizing norepinephrine (NE) high affinity uptake was determined using [3H]NE on synaptosomes prepared from rat occipital cortices.; type: functional; conditions: Brain; summary of the method: as §1
[9] = species: Rattus norvegicus; test: Compound was evaluated for its ability to antagonizing norepinephrine (NE), high affinity uptake was determined using [3H]NE on synaptosomes prepared from rat occipital cortices.; conditions: Brain

Norepinephrine transporter, sequence (Q9WTR4 whole entry): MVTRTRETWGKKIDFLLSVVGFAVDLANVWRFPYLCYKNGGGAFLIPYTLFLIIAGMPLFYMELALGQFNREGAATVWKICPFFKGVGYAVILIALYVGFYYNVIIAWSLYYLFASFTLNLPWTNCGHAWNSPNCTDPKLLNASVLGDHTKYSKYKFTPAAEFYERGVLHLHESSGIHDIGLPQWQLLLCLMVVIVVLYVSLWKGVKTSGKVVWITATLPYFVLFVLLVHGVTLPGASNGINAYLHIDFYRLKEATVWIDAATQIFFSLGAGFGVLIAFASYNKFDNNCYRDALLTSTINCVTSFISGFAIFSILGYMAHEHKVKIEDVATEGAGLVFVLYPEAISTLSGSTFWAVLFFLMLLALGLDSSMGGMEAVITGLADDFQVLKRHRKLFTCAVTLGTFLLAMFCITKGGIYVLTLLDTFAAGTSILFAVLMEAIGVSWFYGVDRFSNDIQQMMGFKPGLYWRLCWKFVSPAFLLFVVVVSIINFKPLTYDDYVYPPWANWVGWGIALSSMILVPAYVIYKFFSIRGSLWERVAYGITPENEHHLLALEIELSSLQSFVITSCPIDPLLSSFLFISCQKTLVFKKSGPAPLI
Sodium-dependent serotonin transporter, sequence (P31652 whole entry): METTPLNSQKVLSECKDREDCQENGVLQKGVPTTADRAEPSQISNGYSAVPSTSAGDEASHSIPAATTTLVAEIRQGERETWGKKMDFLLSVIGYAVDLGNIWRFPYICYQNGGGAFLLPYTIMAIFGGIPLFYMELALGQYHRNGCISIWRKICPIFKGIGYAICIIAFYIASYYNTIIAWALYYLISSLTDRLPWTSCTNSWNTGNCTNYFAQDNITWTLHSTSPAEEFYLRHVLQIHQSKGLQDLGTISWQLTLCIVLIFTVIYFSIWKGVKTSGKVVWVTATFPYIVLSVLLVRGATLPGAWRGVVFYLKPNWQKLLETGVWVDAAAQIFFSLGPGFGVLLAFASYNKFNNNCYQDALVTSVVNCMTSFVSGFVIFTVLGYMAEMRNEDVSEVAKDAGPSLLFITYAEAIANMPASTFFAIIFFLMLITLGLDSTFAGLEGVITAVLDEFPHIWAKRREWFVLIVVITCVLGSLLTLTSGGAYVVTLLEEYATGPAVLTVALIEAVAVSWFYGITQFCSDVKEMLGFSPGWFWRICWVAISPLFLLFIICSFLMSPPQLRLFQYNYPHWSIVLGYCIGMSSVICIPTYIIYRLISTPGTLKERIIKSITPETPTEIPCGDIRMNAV
Monoamine transporters; serotonin & dopamine (Rattus norvegicus), sequence (P23977 whole entry, looked up): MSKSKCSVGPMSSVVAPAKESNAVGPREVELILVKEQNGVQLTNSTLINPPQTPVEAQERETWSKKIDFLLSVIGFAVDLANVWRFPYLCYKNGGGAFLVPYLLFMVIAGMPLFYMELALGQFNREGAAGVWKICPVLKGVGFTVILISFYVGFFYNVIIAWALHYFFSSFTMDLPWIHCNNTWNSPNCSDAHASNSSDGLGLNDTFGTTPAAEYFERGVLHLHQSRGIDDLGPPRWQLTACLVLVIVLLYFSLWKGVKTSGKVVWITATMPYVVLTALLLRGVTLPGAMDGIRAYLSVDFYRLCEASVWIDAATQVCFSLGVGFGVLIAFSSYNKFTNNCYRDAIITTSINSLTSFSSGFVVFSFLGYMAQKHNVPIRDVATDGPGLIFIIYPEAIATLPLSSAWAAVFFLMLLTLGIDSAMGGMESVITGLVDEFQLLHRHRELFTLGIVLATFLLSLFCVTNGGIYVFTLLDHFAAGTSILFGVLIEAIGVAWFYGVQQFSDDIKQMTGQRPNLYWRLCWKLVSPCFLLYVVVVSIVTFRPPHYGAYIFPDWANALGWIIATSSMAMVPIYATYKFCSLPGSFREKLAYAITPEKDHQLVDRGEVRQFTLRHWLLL
Monoamine transporters; serotonin & dopamine (Rattus norvegicus), sequence (P31652 whole entry, looked up): as the sequence (P31652 whole entry) above
Sodium-dependent dopamine transporter, sequence (P23977 whole entry): as the sequence (P23977 whole entry, looked up) above

Row | SMILES | Ki [1] [µM] | IC50 [2] [µM] | Ki [3] [µM] | Ki [4] [µM] | Ratio [5] | Ratio [6] | IC50 [7] [µM] | IC50 [8] [µM] | IC50 [9] [µM]
1 | COC(=O)[C@H]1CN(C)CC[C@H]1c1ccc2ccccc2c1 | 0.038 | 0.013 | 0.012 | 0.271 | 23 | 3.2 | 0.293 | – | –
2 | COC(=O)[C@@H]1CN(C)CC[C@@H]1c1ccc2ccccc2c1 | 0.034 | 0.0082 | 0.0076 | 0.021 | 2.8 and 4.5 | – | 0.023 | – | –
3 | COC(=O)[C@H]1CN(C)CC[C@@H]1c1ccc2ccccc2c1 | 0.241 | 0.046 | 0.042 | 0.947 | 22.6 | 5.7 | > 1 | – | –
4 | COC(=O)[C@@H]1CN(C)CC[C@@H]1c1ccc(Cl)cc1 | 0.088 | 0.44 | 0.391 | 0.069 | 0.18 | 0.23 | 0.075 | 0.101 | –
5 | C#Cc1ccc([C@H]2CCN(C)C[C@H]2C(=O)OC)cc1 | 0.364 | 0.189 | 0.175 | 0.187 | 1.1 | 2.1 | 0.213 | 0.399 | –
6 | COC(=O)[C@@H]1CN(C)CC[C@H]1c1ccc2ccccc2c1 | 0.027 | 0.209 | 0.192 | 0.087 | 0.45 | 0.14 | 0.094 | – | –
7 | COC(=O)[C@H]1[C@@H](OC(=O)c2ccccc2)C[C@@H]2CC[C@H]1N2C [COCAINE] | – | – | – | – | – | – | – | – | 0.127
8 | COC(=O)[C@@H]1CN(C)CC[C@@H]1c1cccc2ccccc12 | 0.281 | 0.113 | 0.101 | 0.304 | 3 | 2.8 | 0.326 | 0.337 | –
9 | COC(=O)[C@@H]1CN(C)CC[C@@H]1c1ccc(-c2ccccc2)cc1 | 0.203 | 0.067 | 0.062 | 0.173 | 2.8 | 3.3 | 0.184 | 0.239 | –
10 | CCc1ccc([C@H]2CCN(C)CC2C(=O)OC)cc1 (stereo partly specified) | > 1.1 | 0.275 | 0.255 | > 1.7 | > 6 | > 4 | > 1.8 | > 1.3 | –
11 | CNCCC(Oc1ccc(C(F)(F)F)cc1)c1ccccc1 (stereo unspecified) [FLUOXETINE] | – | 0.0081 | – | – | – | – | > 4.5 | 0.193 | –
12 | C=CCc1ccc([C@H]2CCN(C)C[C@H]2C(=O)OC)cc1 | > 1 | 0.334 | 0.309 | 0.964 | 3.1 | > 3.5 | > 1 | > 1.2 | –
13 | COC(=O)[C@@H]1CNCC[C@H]1c1ccc2ccccc2c1 | 0.03 | 0.0039 | 0.0035 | 0.09 | 26 | 8.6 | 0.097 | 0.034 | –
14 | C=Cc1ccc([C@H]2CCN(C)C[C@H]2C(=O)OC)cc1 | 0.175 | 0.155 | 0.138 | – | – | – | – | 0.204 | –
